In ChEMBL document CHEMBL1275426, “Apoptosis induced by aminoglycosides in LLC-PK1 Cells: comparative study of neomycin, gentamicin, amikacin, and isepamicin using electroporation” (Antimicrob Agents Chemother, 2008):
Active and inactive are the calls of the source. No cut-off for these calls is given here.

Columns and labels:
LLC-PK1 [1] = assay: Induction of apoptosis in pig LLC-PK1 cells at 0.192 to 0.384 mM after 24 hrs electoporated in presence of compound; type: functional, cell-based; conditions: Sus scrofa
How it was run: (§1)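 LLC-PK1 cells were electroporated with or without aminoglycoside at increasing concentrations, up to 0.384 mM, present during the pulse. Cells were then returned to aminoglycoside-free medium. Apoptotic nuclei were enumerated 24 h later. Values are mean ± SD, n = 3, by two-tailed ANOVA against controls.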

LLC-PK1 [2] = assay: Induction of apoptosis in pig LLC-PK1 cells at 0.064 mM after 24 hrs electoporated in presence of compound; type: functional, cell-based; conditions: Sus scrofa; how it was run: as §1
LLC-PK1 [3] = assay: Induction of apoptosis in pig LLC-PK1 cells at 6 mM after 3 days by DAPI staining; type: functional, cell-based; conditions: Sus scrofa
How it was run: (§2)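 LLC-PK1 cells were incubated without drug or with 2 mM or 6 mM aminoglycoside for up to 3 days. Nuclei were stained with DAPI, and the percentage of apoptotic nuclei was counted by microscopy. Camptothecin at 14.3 μM served as positive control. Values are mean ± SD, n = 3, by two-tailed ANOVA against matched controls.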

LLC-PK1 [4] = assay: Induction of apoptosis in pig LLC-PK1 cells upto 9 mM after 2 days by DAPI staining; type: functional, cell-based; conditions: Sus scrofa
How it was run: (§3)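 LLC-PK1 cells were incubated for 48 h over a concentration series: 0 to 3 mM, or 3 to 9 mM. Apoptotic nuclei were scored as a percentage by DAPI staining under the microscope. Values are mean ± SD, n = 3, by two-tailed ANOVA against drug-free cells.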

LLC-PK1 [5] = assay: Induction of apoptosis in pig LLC-PK1 cells at 6 mM after 1 day by DAPI staining; type: functional, cell-based; conditions: Sus scrofa; how it was run: as §2
LLC-PK1 [6] = assay: Induction of apoptosis in pig LLC-PK1 cells at 6 mM after 2 days by DAPI staining; type: functional, cell-based; conditions: Sus scrofa; how it was run: as §2
LLC-PK1 [7] = assay: Induction of necrosis in pig LLC-PK1 cells assessed as lactate dehydrogenase release; type: functional, cell-based; conditions: Sus scrofa
Homo sapiens = assay: Drug uptake in human at 15 mg/kg; type: ADME, organism-based; parameters: dose 15 mg/kg; conditions: in vivo
LLC-PK1 [8] = assay: Induction of apoptosis in pig LLC-PK1 cells at 2 mM by DAPI staining; type: functional, cell-based; conditions: Sus scrofa, TDE = time-dependent effect; how it was run: as §2
LLC-PK1 [9] = assay: Induction of apoptosis in pig LLC-PK1 cells assessed as caspase 3 activity at 2 mM after 1 day […]; type: functional, cell-based; conditions: Sus scrofa
How it was run: (§4)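 Renal LLC-PK1 cells were incubated up to 3 days with 2 mM drug in continuous exposure. Caspase 3 activity was measured with the fluorogenic substrate N-acetyl-Asp-Glu-Val-Asp-7-amido-4-methylcoumarin and expressed as % of matched untreated controls. The positive control was camptothecin at 14.3 μM. Values are mean ± SD, n = 3, by two-tailed ANOVA against matched controls.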

LLC-PK1 [10] = assay: Induction of apoptosis in pig LLC-PK1 cells at 0.1mM after 24 hrs electoporated in presence of compound; type: functional, cell-based; conditions: Sus scrofa; how it was run: as §1
LLC-PK1 [11] = assay: Induction of apoptosis in pig LLC-PK1 cells assessed as caspase 3 activity at 2 mM after 2 days […]; type: functional, cell-based; conditions: Sus scrofa; how it was run: as §4
LLC-PK1 [12] = assay: Induction of apoptosis in pig LLC-PK1 cells measured at 0 to 3 mM after 2 days by DAPI staining; type: functional, cell-based; conditions: Sus scrofa; how it was run: as §3

Compound: CN[C@@H]1[C@@H](O)[C@@H](O[C@@H]2[C@@H](O)[C@H](O[C@H]3O[C@H](CN)[C@@H](O)[C@H](O)[C@H]3O)[C@@H](N)C[C@H]2NC(=O)[C@@H](O)CN)OC[C@]1(C)O
- Activity (LLC-PK1 [1]): Active

Compound: NC[C@@H]1O[C@H](O[C@H]2[C@@H](O)[C@H](O[C@@H]3[C@@H](O)[C@H](N)C[C@H](N)[C@H]3O[C@H]3O[C@H](CN)[C@@H](O)[C@H](O)[C@H]3N)O[C@@H]2CO)[C@H](N)[C@@H](O)[C@@H]1O
- Activity (LLC-PK1 [2]): Active

Compound: NCC[C@H](O)C(=O)N[C@@H]1C[C@H](N)[C@@H](O[C@H]2O[C@H](CN)[C@@H](O)[C@H](O)[C@H]2O)[C@H](O)[C@H]1O[C@H]1O[C@H](CO)[C@@H](O)[C@H](N)[C@H]1O [AMIKACIN]
- Activity (LLC-PK1 [3]): Active
- Activity (LLC-PK1 [4]): inactive
- Activity (LLC-PK1 [5]): inactive
- Activity (LLC-PK1 [6]): inactive
- Activity (LLC-PK1 [7]): inactive
- Drug uptake (Homo sapiens): 25.6 µmol/kg

Compound: GENTAMICIN [listing 1 of 2 here]
- Drug uptake (Homo sapiens): 8.56 µmol/kg

Compound: GENTAMICIN [listing 2 of 2 here]
- Activity (LLC-PK1 [8]): tde
- Activity (LLC-PK1 [9]): Active
- Activity (LLC-PK1 [10]): Active
- Activity (LLC-PK1 [11]): Active
- Activity (LLC-PK1 [12]): Dose-dependent effect
